Laboratory results from ChEMBL document CHEMBL1129963, “Sulfonimidamide analogs of oncolytic sulfonylureas” (J Med Chem, 1997).
Values after ≈ are worked out from the molar mass of the structure shown.

Experiments:
CCRF-CEM = test: In vitro cytotoxicity against CCRF-CEM cells; format: functional, cell-based; conditions: Homo sapiens
Method in brief: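 CCRF-CEM cells were grown in culture for 72 h with compound. The value is the concentration that inhibited growth to 50% of control growth.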

Mus musculus [1] = test: In vivo antitumor activity against subaxillary implanted 6C3HED lymphosarcoma implanted in C3H mice at a dose of 300 mg/kg administered perorally twice daily for a period of 8 days.; format: functional; conditions: 192 h, route oral
Method in brief: (§1)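 6C3HED lymphosarcoma was carried in C3H mice. Compound was dosed at the stated route and schedule for 8 days (daily, twice daily, or days 1, 3, 5, 7) and tumor growth inhibition was scored against controls. The table value is the lowest dose giving >80% inhibition, or the highest dose tested. Deaths per group were recorded.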

Mus musculus [2] = test: In vivo antitumor activity of compound against subaxillary implanted 6C3HED lymphosarcoma implanted in C3H mice at a dose of 300 mg/kg administered intraperitoneally daily for a period of 8 days.; format: functional; conditions: ip, 192 h, route intraperitoneal; method in brief: as §1
Mus musculus [3] = test: In vivo antitumor activity of compound against subaxillary implanted 6C3HED lymphosarcoma implanted in C3H mice at a dose of 50 mg/kg administered perorally twice daily for a period of 8 days.; format: functional; conditions: 192 h, route oral; method in brief: as §1
Mus musculus [4] = test: In vivo antitumor activity against subaxillary implanted 6C3HED lymphosarcoma implanted in C3H mice at a dose of 300 mg/kg administered perorally daily for a period of 8 days.; format: functional; conditions: 192 h, route oral; method in brief: as §1
Mus musculus [5] = test: In vivo antitumor activity against subaxillary implanted 6C3HED lymphosarcoma implanted in C3H mice at a dose of 150 mg/kg administered perorally twice daily for a period of 8 days.; format: functional; conditions: for inhibition in vivo at 150 mg/kg: Mus musculus, 6C3HED, po, 192 h; method in brief: as §1
Mus musculus [6] = test: In vivo antitumor activity of compound against subaxillary implanted 6C3HED lymphosarcoma implanted in C3H mice at a dose of 4.0 mg/kg administered intraperitoneally twice daily for a period of 8 days.; format: functional; conditions: ip, 192 h, route intraperitoneal; method in brief: as §1
Mus musculus [7] = test: In vivo antitumor activity of compound against subaxillary implanted 6C3HED lymphosarcoma implanted in C3H mice at a dose of 200 mg/kg administered perorally twice daily for a period of 8 days.; format: functional; conditions: 192 h, route oral; method in brief: as §1
Mus musculus [8] = test: In vivo antitumor activity of compound against subaxillary implanted 6C3HED lymphosarcoma implanted in C3H mice at a dose of 243 mg/kg administered intraperitoneally daily for a period of 8 days.; format: functional; conditions: ip, 192 h, route intraperitoneal; method in brief: as §1
Mus musculus [9] = test: In vivo antitumor activity of compound against subaxillary implanted 6C3HED lymphosarcoma implanted in C3H mice at a dose of 25 mg/kg administered perorally twice daily for a period of 8 days.; format: functional; conditions: 192 h, route oral; method in brief: as §1
Mus musculus [10] = test: In vivo antitumor activity of compound against subaxillary implanted 6C3HED lymphosarcoma implanted in C3H mice at a dose of 75 mg/kg administered perorally twice daily for a period of 8 days.; format: functional; conditions: 192 h, route oral; method in brief: as §1
[11] = % dose converted to 2-amino-5-chlorophenyl sulfate; format: ADME
Method in brief: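 Groups of two to four mice received single 100 mg/kg oral doses of each compound. Urine was pooled over 0-24 h, and the 2-amino-5-chlorophenyl sulfate excreted in 24 h per mouse was quantified as the marker of p-chloroaniline release.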

[12] = % dose converted to 4-(S-amino-N-{[(4-chlorophenyl)amino]carbonyl}sulfonimidoyl)benzoic acid (compound 41); format: ADME

Compound: Cc1ccc([S+]([O-])(=NC(=O)Nc2ccc(Cl)cc2)NCCCO)cc1 (centres undefined)
- IC50 (CCRF-CEM): > 20 µg/mL
- inhibition in vivo at 300 mg/kg (Mus musculus [1]): 89%

Compound: CCCC[S+]([O-])(=NC(=O)Nc1ccc(Cl)cc1)NC (centres undefined)
- IC50 (CCRF-CEM): > 20 µg/mL
- inhibition in vivo at 300 mg/kg (Mus musculus [2]): 7%

Compound: CC(=O)OCc1ccc([S+](N)([O-])=NC(=O)Nc2ccc(Cl)cc2)cc1 (centres undefined)
- IC50 (CCRF-CEM): > 20 µg/mL
- inhibition in vivo at 50 mg/kg (Mus musculus [3]): 87%

Compound: CCCN[S+]([O-])(=NC(=O)Nc1ccc(Cl)cc1)c1ccc(C)cc1 (centres undefined)
- IC50 (CCRF-CEM): 10.9 µg/mL (≈ 29.8 µM)
- inhibition in vivo at 300 mg/kg (Mus musculus [4]): 69%

Compound: COc1ccc(NC(=O)N=[S+](N)([O-])c2ccc(C)cc2)cc1 (centres undefined)
- IC50 (CCRF-CEM): > 20 µg/mL
- inhibition in vivo at 300 mg/kg (Mus musculus [1]): 0%

Compound: Cc1ccc([S+]([O-])(=NC(=O)Nc2ccc(Cl)cc2)NCCO)cc1 (centres undefined)
- IC50 (CCRF-CEM): > 20 µg/mL
- inhibition in vivo at 300 mg/kg (Mus musculus [4]): 60%

Compound: Cc1ccc([S+](N)([O-])=NC(=O)Nc2ccc(Cl)c(Cl)c2)cc1 (centres undefined)
- IC50 (CCRF-CEM): > 20 µg/mL
- inhibition in vivo at 300 mg/kg (Mus musculus [1]): 14%

Compound: N[S+]([O-])(=NC(=O)Nc1ccc(Cl)cc1)c1ccc(Br)cc1 (centres undefined)
- IC50 (CCRF-CEM): 10.6 µg/mL (≈ 27.3 µM)
- inhibition in vivo at 150 mg/kg (Mus musculus [5]): 89%

Compound: Cc1ccc([S+](N)([O-])=NC(=O)Nc2ccc(Cl)cc2)cc1C (centres undefined)
- IC50 (CCRF-CEM): > 20 µg/mL
- inhibition in vivo at 4 mg/kg (Mus musculus [6]): 97%

Compound: N[S+]([O-])(=NC(=O)Nc1ccc(Cl)cc1)c1ccc(Cl)cc1 (centres undefined)
- IC50 (CCRF-CEM): 12.3 µg/mL (≈ 35.7 µM)
- inhibition in vivo at 50 mg/kg (Mus musculus [3]): 80%

Compound: Cc1ccc([S+](N)([O-])=NC(=O)Nc2ccc(Br)cc2)cc1 (centres undefined)
- IC50 (CCRF-CEM): > 20 µg/mL
- inhibition in vivo at 150 mg/kg (Mus musculus [5]): 100%

Compound: CCN[S+]([O-])(=NC(=O)Nc1ccc(Cl)cc1)c1ccc(C)cc1 (centres undefined)
- IC50 (CCRF-CEM): 13.8 µg/mL (≈ 39.2 µM)
- inhibition in vivo at 150 mg/kg (Mus musculus [5]): 87%

Compound: Cc1cc(C)cc([S+](N)([O-])=NC(=O)Nc2ccc(Cl)cc2)c1 (centres undefined)
- IC50 (CCRF-CEM): 20 µg/mL (≈ 59.2 µM)
- inhibition in vivo at 200 mg/kg (Mus musculus [7]): 77%

Compound: N[S+]([O-])(=NC(=O)Nc1ccc(Cl)cc1)c1ccc(C(=O)O)cc1 (centres undefined)
- inhibition in vivo at 243 mg/kg (Mus musculus [8]): 0%

Compound: CCc1ccc([S+](N)([O-])=NC(=O)Nc2ccc(Cl)cc2)cc1 (centres undefined)
- IC50 (CCRF-CEM): > 20 µg/mL
- inhibition in vivo at 25 mg/kg (Mus musculus [9]): 91%

Compound: CCCCN[S+]([O-])(=NC(=O)Nc1ccc(Cl)cc1)c1ccc(C)cc1 (centres undefined)
- IC50 (CCRF-CEM): 0.4 µg/mL (≈ 1.05 µM)
- inhibition in vivo at 150 mg/kg (Mus musculus [5]): 88%

Compound: CCCCNC(=O)N=[S+](N)([O-])c1ccc(C)cc1 (centres undefined)
- IC50 (CCRF-CEM): > 20 µg/mL
- inhibition in vivo at 300 mg/kg (Mus musculus [2]): 12%

Compound: Cc1ccc([S+]([O-])(=NC(=O)Nc2ccc(Cl)cc2)NCC(C)C)cc1 (centres undefined)
- IC50 (CCRF-CEM): 0.7 µg/mL (≈ 1.84 µM)
- inhibition in vivo at 75 mg/kg (Mus musculus [10]): 85%

Compound: Cc1ccc([S+](N)([O-])=NC(=O)Nc2ccc(OCc3ccccc3)cc2)cc1 (centres undefined)
- IC50 (CCRF-CEM): > 20 µg/mL
- inhibition in vivo at 300 mg/kg (Mus musculus [1]): 5%

Compound: CC(C)(C)c1ccc([S+](N)([O-])=NC(=O)Nc2ccc(Cl)cc2)cc1 (centres undefined)
- IC50 (CCRF-CEM): 1.7 µg/mL (≈ 4.65 µM)
- inhibition in vivo at 300 mg/kg (Mus musculus [1]): 11%

Compound: Cc1ccc([S+]([O-])(=NC(=O)Nc2ccc(Cl)cc2)N(C)C)cc1 (centres undefined)
- IC50 (CCRF-CEM): > 20 µg/mL
- inhibition in vivo at 300 mg/kg (Mus musculus [1]): 63%

Compound: Cc1ccc([S+](N)([O-])=NC(=O)Nc2ccc(Cl)cc2)cc1 (stereo in doubt; 16(+))
- Dose converted [11]: < 0.3%
- Dose converted [12]: 17%
- Inhibition (Mus musculus [5]; route oral, 150 mg/kg): 5%

Compound: Cc1ccc([S+](N)([O-])=NC(=O)N(C)c2ccc(Cl)cc2)cc1 (centres undefined)
- IC50 (CCRF-CEM): > 20 µg/mL
- inhibition in vivo at 150 mg/kg (Mus musculus [5]): 83%

Compound: CN[S+]([O-])(=NC(=O)N(C)c1ccc(Cl)cc1)c1ccc(C)cc1 (centres undefined)
- IC50 (CCRF-CEM): > 20 µg/mL
- inhibition in vivo at 150 mg/kg (Mus musculus [5]): 91%

Compound: Cc1ccc([S+](N)([O-])=NC(=O)Nc2ccccc2)cc1 (centres undefined)
- IC50 (CCRF-CEM): > 20 µg/mL
- inhibition in vivo at 150 mg/kg (Mus musculus [5]): 0%

Compound: CN[S+]([O-])(=NC(=O)Nc1ccc(Cl)cc1)c1ccc2c(c1)CCC2 (centres undefined)
- IC50 (CCRF-CEM): 10.8 µg/mL (≈ 29.7 µM)
- inhibition in vivo at 150 mg/kg (Mus musculus [5]): 75%

Compound: N[S+]([O-])(=NC(=O)Nc1ccc(Cl)cc1)c1ccc(CO)cc1 (centres undefined)
- IC50 (CCRF-CEM): > 20 µg/mL
- inhibition in vivo at 75 mg/kg (Mus musculus [10]): 99%
